Source: ChEMBL document CHEMBL1649151, “Urinary bactericidal activity of Doripenem versus that of levofloxacin in patients with complicated urinary tract infections or pyelonephritis” (Antimicrob Agents Chemother, 2009)
Converted amounts (≈) assume the structure as drawn.

Legend:
[1] = system: Escherichia coli; assay: Antimicrobial activity against Escherichia coli 2297257 B-W isolated from patient with pyelonephritis assessed as >3-log reduction in urinary bacterial titer after 20 hrs; format: functional, Urine
[2] = system: Escherichia coli; assay: Antimicrobial activity against Escherichia coli 1780063 B-A isolated from patient with pyelonephritis assessed as >3-log reduction in urinary bacterial titer after 8 hrs; format: functional, Urine
Outline: (§1)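 Urine was collected before dosing and on day 3 of i.v. therapy (steady state), in 4-h intervals from infusion start (0–4 to 20–24 h), stored at −80°C and sterile filtered. It was serially diluted twofold (1:0 to 1:131,072) in the patient's drug-free pre-dose urine. Microdilution used an inoculum of 1.0 x 10^6–9.5 x 10^6 CFU/ml, incubated 18 h at 37°C, then subcultured 24 h on blood agar. The endpoint was >99.9% kill, reported as reciprocal titer.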

[3] = system: Staphylococcus haemolyticus; assay: Antimicrobial activity against Staphylococcus haemolyticus 1949819 B-M isolated from patient with pyelonephritis assessed as >3-log reduction in urinary bacterial titer after 4 hrs; format: functional, Urine
[4] = system: Escherichia coli; assay: Antimicrobial activity against Escherichia coli 1949826 B-L isolated from patient with pyelonephritis assessed as >3-log reduction in urinary bacterial titer after 24 hrs; format: functional, Urine
Outline: (§2)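 Patient urine was collected on day 3 of i.v. therapy (steady state) over 4-h intervals after infusion start, stored at –80°C, and sterile filtered. It was twofold serially diluted (1:0 to 1:131,072) in the patient's own pre-dose drug-free urine, inoculated to 1.0 x 10^6–9.5 x 10^6 CFU/ml, and incubated for 18 h at 37°C. Subcultures were grown on blood agar for 24 h. The UBT is the reciprocal of the highest dilution giving >99.9% kill.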

[5] = system: Escherichia coli; assay: Antimicrobial activity against Escherichia coli 1949825 B-K isolated from patient with pyelonephritis assessed as >3-log reduction in urinary bacterial titer after 20 hrs; format: functional, Urine; outline: as §2
[6] = system: Staphylococcus haemolyticus; assay: Antimicrobial activity against Staphylococcus haemolyticus 1949819 B-M isolated from patient with pyelonephritis assessed as >3-log reduction in urinary bacterial titer after 24 hrs; format: functional, Urine
[7] = system: Escherichia coli; assay: Antimicrobial activity against Escherichia coli 1780063 B-A isolated from patient with pyelonephritis assessed as >3-log reduction in urinary bacterial titer after 20 hrs; format: functional, Urine; outline: as §1
[8] = system: Escherichia coli; assay: Antimicrobial activity against Escherichia coli 1889645 B-I isolated from patient with pyelonephritis assessed as >3-log reduction in urinary bacterial titer after 16 hrs; format: functional, Urine
Outline: (§3)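 Urine was collected on day 3 of i.v. therapy (steady state) over 4-h intervals from infusion start (0–4 to 20–24 h), stored at –80°C and sterile filtered. It was serially diluted twofold (1:0 up to 1:131,072) in the patient's own pre-dose drug-free urine. Microdilution used a final inoculum of 1.0 x 10^6 to 9.5 x 10^6 CFU/ml, incubated 18 h at 37°C in air. 10 µl was subcultured onto 5% blood Columbia agar for 24 h at 37°C. The bactericidal endpoint was >99.9% (>3-log) kill, reported as a reciprocal titer.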

[9] = system: Escherichia coli; assay: Antimicrobial activity against Escherichia coli 1780063 B-A isolated from patient with pyelonephritis by Etest; format: functional
[10] = system: Staphylococcus haemolyticus; assay: Antimicrobial activity against Staphylococcus haemolyticus 1949819 B-M isolated from patient with pyelonephritis by Etest; format: functional
[11] = system: Escherichia coli; assay: Antimicrobial activity against Escherichia coli 1889645 B-I isolated from patient with pyelonephritis assessed as >3-log reduction in urinary bacterial titer after 24 hrs; format: functional, Urine; outline: as §3
[12] = system: Escherichia coli; assay: Antimicrobial activity against Escherichia coli 1949826 B-L isolated from patient with pyelonephritis assessed as >3-log reduction in urinary bacterial titer after 8 hrs; format: functional, Urine; outline: as §2
[13] = system: Staphylococcus haemolyticus; assay: Antimicrobial activity against Staphylococcus haemolyticus 1949819 B-M isolated from patient with pyelonephritis assessed as >3-log reduction in urinary bacterial titer after 12 hrs; format: functional, Urine
[14] = system: Escherichia coli; assay: Antimicrobial activity against Escherichia coli 1889646 B-F isolated from patient with pyelonephritis assessed as >3-log reduction in urinary bacterial titer after 4 hrs; format: functional, Urine; outline: as §3
[15] = system: Escherichia coli; assay: Antimicrobial activity against Escherichia coli 1889645 B-I isolated from patient with pyelonephritis assessed as >3-log reduction in urinary bacterial titer after 20 hrs; format: functional, Urine; outline: as §3
[16] = system: Escherichia coli; assay: Antimicrobial activity against Escherichia coli 1889645 B-I isolated from patient with pyelonephritis assessed as >3-log reduction in urinary bacterial titer after 8 hrs; format: functional, Urine; outline: as §3
[17] = system: Escherichia coli; assay: Antimicrobial activity against Escherichia coli 2062717 B-P isolated from patient with pyelonephritis assessed as >3-log reduction in urinary bacterial titer after 12 hrs; format: functional, Urine; outline: as §2
[18] = system: Escherichia coli; assay: Antimicrobial activity against Escherichia coli 1821385 B-C isolated from patient with pyelonephritis assessed as >3-log reduction in urinary bacterial titer after 24 hrs; format: functional, Urine; outline: as §3
[19] = system: Escherichia coli; assay: Antimicrobial activity against Escherichia coli 1949825 B-K isolated from patient with pyelonephritis assessed as >3-log reduction in urinary bacterial titer after 16 hrs; format: functional, Urine; outline: as §2
[20] = system: Staphylococcus aureus; assay: Antimicrobial activity against Staphylococcus aureus 1889640 A-Z isolated from patient with pyelonephritis assessed as >3-log reduction in urinary bacterial titer after 16 hrs; format: functional, Urine
[21] = system: Escherichia coli; assay: Antimicrobial activity against Escherichia coli 1780064 A-X isolated from patient with pyelonephritis assessed as >3-log reduction in urinary bacterial titer after 24 hrs; format: functional, Urine; outline: as §3
[22] = system: Enterococcus faecalis; assay: Antimicrobial activity against Enterococcus faecalis 2215767-10 B-S isolated from patient with pyelonephritis assessed as >3-log reduction in urinary bacterial titer after 4 hrs; format: functional, Urine; outline: as §1
[23] = system: Pseudomonas aeruginosa; assay: Antimicrobial activity against Pseudomonas aeruginosa 2062713 B-Q isolated from patient with pyelonephritis assessed as >3-log reduction in urinary bacterial titer after 16 hrs; format: functional, Urine
[24] = system: Enterococcus faecalis; assay: Antimicrobial activity against Enterococcus faecalis 2297262-10 B-V isolated from patient with pyelonephritis assessed as >3-log reduction in urinary bacterial titer after 4 hrs; format: functional, Urine; outline: as §1
[25] = system: Escherichia coli; assay: Antimicrobial activity against Escherichia coli 1821386 B-D isolated from patient with pyelonephritis assessed as >3-log reduction in urinary bacterial titer after 8 hrs; format: functional, Urine; outline: as §3
[26] = system: Enterococcus faecalis; assay: Antimicrobial activity against Enterococcus faecalis 2297262-10 B-V isolated from patient with pyelonephritis by Etest; format: functional
[27] = system: Serratia marcescens; assay: Antimicrobial activity against Serratia marcescens 2297260 B-U isolated from patient with pyelonephritis assessed as >3-log reduction in urinary bacterial titer after 16 hrs; format: functional, Urine
[28] = system: Staphylococcus aureus; assay: Antimicrobial activity against Staphylococcus aureus 1889640 A-Z isolated from patient with pyelonephritis assessed as >3-log reduction in urinary bacterial titer after 20 hrs; format: functional, Urine
[29] = system: Pseudomonas aeruginosa; assay: Antimicrobial activity against Pseudomonas aeruginosa 2062713 B-Q isolated from patient with pyelonephritis assessed as >3-log reduction in urinary bacterial titer after 20 hrs; format: functional, Urine
[30] = system: Escherichia coli; assay: Antimicrobial activity against Escherichia coli 1821386 B-D isolated from patient with pyelonephritis assessed as >3-log reduction in urinary bacterial titer after 20 hrs; format: functional, Urine; outline: as §3
[31] = system: Enterococcus faecalis; assay: Antimicrobial activity against Enterococcus faecalis 2215767-10 B-S isolated from patient with pyelonephritis assessed as >3-log reduction in urinary bacterial titer after 8 hrs; format: functional, Urine; outline: as §1
[32] = system: Enterococcus faecalis; assay: Antimicrobial activity against Enterococcus faecalis 2215767-10 B-S isolated from patient with pyelonephritis assessed as >3-log reduction in urinary bacterial titer after 12 hrs; format: functional, Urine; outline: as §1
[33] = system: Enterococcus faecalis; assay: Antimicrobial activity against Enterococcus faecalis 2297262-10 B-V isolated from patient with pyelonephritis assessed as >3-log reduction in urinary bacterial titer after 20 hrs; format: functional, Urine; outline: as §1
[34] = system: Serratia marcescens; assay: Antimicrobial activity against Serratia marcescens 2297260 B-U isolated from patient with pyelonephritis assessed as >3-log reduction in urinary bacterial titer after 8 hrs; format: functional, Urine

**Q.** What does the source list for `C[C@@H](O)[C@H]1C(=O)N2C(C(=O)O)=C(S[C@@H]3CN[C@H](CNS(N)(=O)=O)C3)[C@H](C)[C@H]12` [DORIPENEM]?
**A.** urinary bactericidal titer [1]: 32800 titer; urinary bactericidal titer [2]: 1024 reciprocal titer; urinary bactericidal titer [3]: 512 reciprocal titer; urinary bactericidal titer [4]: 16400 reciprocal titer; urinary bactericidal titer [5]: 4096 reciprocal titer; urinary bactericidal titer [6]: 128 reciprocal titer; urinary bactericidal titer [7]: 4096 reciprocal titer; urinary bactericidal titer [8]: 32800 titer; MIC [9]: 0.03 µg/mL (≈ 0.0713 µM); MIC [10]: 1 µg/mL (≈ 2.38 µM); urinary bactericidal titer [11]: 4096 reciprocal titer; urinary bactericidal titer [12]: 32800 reciprocal titer; urinary bactericidal titer [13]: 1024 reciprocal titer; urinary bactericidal titer [14]: 65500 reciprocal titer; urinary bactericidal titer [15]: 65500 reciprocal titer; urinary bactericidal titer [16]: 32800 reciprocal titer; urinary bactericidal titer [17]: 1024 reciprocal titer; urinary bactericidal titer [18]: 256 reciprocal titer; urinary bactericidal titer [19]: 2048 reciprocal titer

**Q.** What does the source list for `C[C@H]1COc2c(N3CCN(C)CC3)c(F)cc3c(=O)c(C(=O)O)cn1c23.C[C@H]1COc2c(N3CCN(C)CC3)c(F)cc3c(=O)c(C(=O)O)cn1c23.O` [LEVOFLOXACIN]?
**A.** urinary bactericidal titer [20]: 128 reciprocal titer; urinary bactericidal titer [21]: 128 reciprocal titer; Time [22]: 0 h; urinary bactericidal titer [23]: 4 reciprocal titer; Time [24]: 0 h; urinary bactericidal titer [25]: 8192 reciprocal titer; MIC [26]: > 32 µg/mL; urinary bactericidal titer [27]: 128 reciprocal titer; urinary bactericidal titer [28]: 64 reciprocal titer; urinary bactericidal titer [29]: 4 reciprocal titer; urinary bactericidal titer [30]: 2048 reciprocal titer; urinary bactericidal titer [31]: 0 reciprocal titer; urinary bactericidal titer [32]: 1 reciprocal titer; Time [33]: 0 h; urinary bactericidal titer [34]: 256 reciprocal titer
